Tested on: HEK-293T
Assay: Multiplex assay against HEK293T;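 for Population Tubulin-Different-Phenotype (%): share of the cells with healthy nuclei that show this phenotype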
Format: toxicity, cell-based
Conditions: human
How it was run: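 At seeding, live cells were stained with Hoechst33342, BioTracker Green Microtubule Cytoskeleton Dye, MitoTracker Red and Annexin V Alexa Fluor 680. After compound addition they were imaged on a CQ1 microscope at 37°C and 5% CO2, and CellPathfinder machine-learning gating sorted them into Hoechst high-intensity objects or normal cells, with normal cells further split into healthy, pyknosed or fragmented nuclei and pyknosed cells into mitotic or apoptotic. Tubulin, mitochondrial-mass and membrane-permeability phenotypes are given as per cents of cells with healthy nuclei.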

[1] = 12 h, 1 µM, compound concentration 1 uM, replicate 1
[2] = 12 h, 1 µM, compound concentration 1 uM, replicate 2
[3] = 12 h, 10 µM, compound concentration 10 uM, replicate 1
[4] = 12 h, 10 µM, compound concentration 10 uM, replicate 2
[5] = 24 h, 1 µM, compound concentration 1 uM, replicate 1
[6] = 24 h, 1 µM, compound concentration 1 uM, replicate 2
[7] = 24 h, 10 µM, compound concentration 10 uM, replicate 1
[8] = 24 h, 10 µM, compound concentration 10 uM, replicate 2
[9] = 48 h, 1 µM, compound concentration 1 uM, replicate 1
[10] = 48 h, 1 µM, compound concentration 1 uM, replicate 2
[11] = 48 h, 10 µM, compound concentration 10 uM, replicate 1
[12] = 48 h, 10 µM, compound concentration 10 uM, replicate 2

## Cc1cc(C)cc(-c2cnc3cc(Cl)c(-c4cccc(O)c4)cc3c2OCCCN)c1
[1]
  Population Apoptotic (%): 53%
  Population Fragmented Nuclei (%): 11%
  Population Healthy Nuclei (%): 40%
  Population Hoechst High Intensity Objects (%): 10%
  Population Membrane Permeable-Phenotype (%): 3%
  Population Mitochondria Different-Phenotype (%): 95%
  Population Mitotic Cells (%): 46%
  Population Normal (%): 89%
  Population Pyknosed Nuclei (%): 47%
  Population Tubulin-Different-Phenotype (%): 92%
  Total Cell Count: 349
[2]
  Population Apoptotic (%): 31%
  Population Fragmented Nuclei (%): 5%
  Population Healthy Nuclei (%): 43%
  Population Hoechst High Intensity Objects (%): 3%
  Population Membrane Permeable-Phenotype (%): 6%
  Population Mitochondria Different-Phenotype (%): 66%
  Population Mitotic Cells (%): 68%
  Population Normal (%): 96%
  Population Pyknosed Nuclei (%): 50%
  Population Tubulin-Different-Phenotype (%): 63%
  Total Cell Count: 251
[3]
  Population Apoptotic (%): 70%
  Population Fragmented Nuclei (%): 23%
  Population Healthy Nuclei (%): 1%
  Population Hoechst High Intensity Objects (%): 13%
  Population Membrane Permeable-Phenotype (%): 33%
  Population Mitochondria Different-Phenotype (%): 33%
  Population Mitotic Cells (%): 29%
  Population Normal (%): 86%
  Population Pyknosed Nuclei (%): 74%
  Population Tubulin-Different-Phenotype (%): 66%
  Total Cell Count: 226
[4]
  Population Apoptotic (%): 90%
  Population Fragmented Nuclei (%): 5%
  Population Healthy Nuclei (%): 18%
  Population Hoechst High Intensity Objects (%): 3%
  Population Membrane Permeable-Phenotype (%): 0%
  Population Mitochondria Different-Phenotype (%): 91%
  Population Mitotic Cells (%): 9%
  Population Normal (%): 96%
  Population Pyknosed Nuclei (%): 76%
  Population Tubulin-Different-Phenotype (%): 97%
  Total Cell Count: 192
[5]
  Population Apoptotic (%): 53%
  Population Fragmented Nuclei (%): 15%
  Population Healthy Nuclei (%): 26%
  Population Hoechst High Intensity Objects (%): 12%
  Population Membrane Permeable-Phenotype (%): 1%
  Population Mitochondria Different-Phenotype (%): 98%
  Population Mitotic Cells (%): 46%
  Population Normal (%): 87%
  Population Pyknosed Nuclei (%): 57%
  Population Tubulin-Different-Phenotype (%): 90%
  Total Cell Count: 358
[6]
  Population Apoptotic (%): 39%
  Population Fragmented Nuclei (%): 6%
  Population Healthy Nuclei (%): 56%
  Population Hoechst High Intensity Objects (%): 2%
  Population Mitochondria Different-Phenotype (%): 81%
  Population Mitotic Cells (%): 60%
  Population Normal (%): 97%
  Population Pyknosed Nuclei (%): 36%
  Population Tubulin-Different-Phenotype (%): 79%
  Total Cell Count: 296
[7]
  Population Apoptotic (%): 77%
  Population Fragmented Nuclei (%): 22%
  Population Healthy Nuclei (%): 1%
  Population Hoechst High Intensity Objects (%): 12%
  Population Membrane Permeable-Phenotype (%): 0%
  Population Mitochondria Different-Phenotype (%): 66%
  Population Mitotic Cells (%): 22%
  Population Normal (%): 87%
  Population Pyknosed Nuclei (%): 76%
  Population Tubulin-Different-Phenotype (%): 66%
  Total Cell Count: 232
[8]
  Population Apoptotic (%): 94%
  Population Fragmented Nuclei (%): 6%
  Population Healthy Nuclei (%): 9%
  Population Hoechst High Intensity Objects (%): 8%
  Population Membrane Permeable-Phenotype (%): 6%
  Population Mitochondria Different-Phenotype (%): 75%
  Population Mitotic Cells (%): 5%
  Population Normal (%): 91%
  Population Pyknosed Nuclei (%): 83%
  Population Tubulin-Different-Phenotype (%): 75%
  Total Cell Count: 183
[9]
  Population Apoptotic (%): 51%
  Population Fragmented Nuclei (%): 17%
  Population Healthy Nuclei (%): 13%
  Population Hoechst High Intensity Objects (%): 18%
  Population Membrane Permeable-Phenotype (%): 0%
  Population Mitochondria Different-Phenotype (%): 87%
  Population Mitotic Cells (%): 48%
  Population Normal (%): 81%
  Population Pyknosed Nuclei (%): 68%
  Population Tubulin-Different-Phenotype (%): 75%
  Total Cell Count: 352
[10]
  Population Apoptotic (%): 33%
  Population Fragmented Nuclei (%): 5%
  Population Healthy Nuclei (%): 75%
  Population Hoechst High Intensity Objects (%): 6%
  Population Membrane Permeable-Phenotype (%): 3%
  Population Mitochondria Different-Phenotype (%): 55%
  Population Mitotic Cells (%): 66%
  Population Normal (%): 93%
  Population Pyknosed Nuclei (%): 19%
  Population Tubulin-Different-Phenotype (%): 69%
  Total Cell Count: 406
[11]
  Population Apoptotic (%): 80%
  Population Fragmented Nuclei (%): 27%
  Population Healthy Nuclei (%): 1%
  Population Hoechst High Intensity Objects (%): 16%
  Population Membrane Permeable-Phenotype (%): 0%
  Population Mitochondria Different-Phenotype (%): 50%
  Population Mitotic Cells (%): 19%
  Population Normal (%): 83%
  Population Pyknosed Nuclei (%): 71%
  Population Tubulin-Different-Phenotype (%): 50%
  Total Cell Count: 238
[12]
  Population Apoptotic (%): 96%
  Population Fragmented Nuclei (%): 15%
  Population Healthy Nuclei (%): 14%
  Population Hoechst High Intensity Objects (%): 7%
  Population Membrane Permeable-Phenotype (%): 12%
  Population Mitochondria Different-Phenotype (%): 79%
  Population Mitotic Cells (%): 3%
  Population Normal (%): 92%
  Population Pyknosed Nuclei (%): 70%
  Population Tubulin-Different-Phenotype (%): 83%
  Total Cell Count: 179

## Cc1[nH]c(/C=C2\C(=O)Nc3ccc(S(=O)(=O)N(C)c4cccc(Cl)c4)cc32)c(C)c1C(=O)N1CCN(C)CC1
[1]
  Population Apoptotic (%): 60%
  Population Fragmented Nuclei (%): 7%
  Population Healthy Nuclei (%): 47%
  Population Hoechst High Intensity Objects (%): 16%
  Population Membrane Permeable-Phenotype (%): 7%
  Population Mitochondria Different-Phenotype (%): 93%
  Population Mitotic Cells (%): 39%
  Population Normal (%): 83%
  Population Pyknosed Nuclei (%): 44%
  Population Tubulin-Different-Phenotype (%): 91%
  Total Cell Count: 198
[2]
  Population Apoptotic (%): 23%
  Population Fragmented Nuclei (%): 6%
  Population Healthy Nuclei (%): 46%
  Population Hoechst High Intensity Objects (%): 4%
  Population Membrane Permeable-Phenotype (%): 18%
  Population Mitochondria Different-Phenotype (%): 52%
  Population Mitotic Cells (%): 76%
  Population Normal (%): 95%
  Population Pyknosed Nuclei (%): 47%
  Population Tubulin-Different-Phenotype (%): 71%
  Total Cell Count: 243
[3]
  Population Apoptotic (%): 67%
  Population Fragmented Nuclei (%): 12%
  Population Healthy Nuclei (%): 29%
  Population Hoechst High Intensity Objects (%): 15%
  Population Membrane Permeable-Phenotype (%): 5%
  Population Mitochondria Different-Phenotype (%): 90%
  Population Mitotic Cells (%): 32%
  Population Normal (%): 84%
  Population Pyknosed Nuclei (%): 57%
  Population Tubulin-Different-Phenotype (%): 98%
  Total Cell Count: 214
[4]
  Population Apoptotic (%): 50%
  Population Fragmented Nuclei (%): 4%
  Population Healthy Nuclei (%): 40%
  Population Hoechst High Intensity Objects (%): 5%
  Population Membrane Permeable-Phenotype (%): 19%
  Population Mitochondria Different-Phenotype (%): 57%
  Population Mitotic Cells (%): 50%
  Population Normal (%): 94%
  Population Pyknosed Nuclei (%): 55%
  Population Tubulin-Different-Phenotype (%): 93%
  Total Cell Count: 157
[5]
  Population Apoptotic (%): 55%
  Population Fragmented Nuclei (%): 11%
  Population Healthy Nuclei (%): 48%
  Population Hoechst High Intensity Objects (%): 18%
  Population Membrane Permeable-Phenotype (%): 3%
  Population Mitochondria Different-Phenotype (%): 85%
  Population Mitotic Cells (%): 44%
  Population Normal (%): 81%
  Population Pyknosed Nuclei (%): 40%
  Population Tubulin-Different-Phenotype (%): 86%
  Total Cell Count: 212
[6]
  Population Apoptotic (%): 24%
  Population Fragmented Nuclei (%): 4%
  Population Healthy Nuclei (%): 56%
  Population Hoechst High Intensity Objects (%): 3%
  Population Membrane Permeable-Phenotype (%): 7%
  Population Mitochondria Different-Phenotype (%): 57%
  Population Mitotic Cells (%): 75%
  Population Normal (%): 96%
  Population Pyknosed Nuclei (%): 38%
  Population Tubulin-Different-Phenotype (%): 71%
  Total Cell Count: 295
[7]
  Population Apoptotic (%): 88%
  Population Fragmented Nuclei (%): 15%
  Population Healthy Nuclei (%): 27%
  Population Hoechst High Intensity Objects (%): 12%
  Population Membrane Permeable-Phenotype (%): 5%
  Population Mitochondria Different-Phenotype (%): 100%
  Population Mitotic Cells (%): 11%
  Population Normal (%): 87%
  Population Pyknosed Nuclei (%): 56%
  Population Tubulin-Different-Phenotype (%): 98%
  Total Cell Count: 230
[8]
  Population Apoptotic (%): 83%
  Population Fragmented Nuclei (%): 7%
  Population Healthy Nuclei (%): 35%
  Population Hoechst High Intensity Objects (%): 4%
  Population Membrane Permeable-Phenotype (%): 10%
  Population Mitochondria Different-Phenotype (%): 81%
  Population Mitotic Cells (%): 16%
  Population Normal (%): 95%
  Population Pyknosed Nuclei (%): 57%
  Population Tubulin-Different-Phenotype (%): 96%
  Total Cell Count: 162
[9]
  Population Apoptotic (%): 55%
  Population Fragmented Nuclei (%): 14%
  Population Healthy Nuclei (%): 56%
  Population Hoechst High Intensity Objects (%): 19%
  Population Membrane Permeable-Phenotype (%): 2%
  Population Mitochondria Different-Phenotype (%): 66%
  Population Mitotic Cells (%): 44%
  Population Normal (%): 80%
  Population Pyknosed Nuclei (%): 29%
  Population Tubulin-Different-Phenotype (%): 74%
  Total Cell Count: 246
[10]
  Population Apoptotic (%): 31%
  Population Fragmented Nuclei (%): 4%
  Population Healthy Nuclei (%): 75%
  Population Hoechst High Intensity Objects (%): 1%
  Population Membrane Permeable-Phenotype (%): 8%
  Population Mitochondria Different-Phenotype (%): 20%
  Population Mitotic Cells (%): 68%
  Population Normal (%): 98%
  Population Pyknosed Nuclei (%): 19%
  Population Tubulin-Different-Phenotype (%): 54%
  Total Cell Count: 469
[11]
  Population Apoptotic (%): 92%
  Population Fragmented Nuclei (%): 17%
  Population Healthy Nuclei (%): 30%
  Population Hoechst High Intensity Objects (%): 15%
  Population Membrane Permeable-Phenotype (%): 5%
  Population Mitochondria Different-Phenotype (%): 100%
  Population Mitotic Cells (%): 7%
  Population Normal (%): 84%
  Population Pyknosed Nuclei (%): 52%
  Population Tubulin-Different-Phenotype (%): 96%
  Total Cell Count: 223
[12]
  Population Fragmented Nuclei (%): 4%
  Population Healthy Nuclei (%): 54%
  Population Hoechst High Intensity Objects (%): 3%
  Population Membrane Permeable-Phenotype (%): 9%
  Population Mitochondria Different-Phenotype (%): 68%
  Population Normal (%): 96%
  Population Pyknosed Nuclei (%): 41%
  Total Cell Count: 178
